From article PMC4123212 (Chemistry & biology, 2014)

How the values were obtained:
Erk2^DS1 (Q103T/C164L) = details: ref Hari et al., 2013; cited from earlier work
Erk2^WT [1] = target: T1, Erk2^WT (Rattus norvegicus, UniProt P63086); experiment: Activation inhibition assay; format: biochemical; details: ELISA
Erk2^DS1 [2] = target: T2, Erk2^DS1 (Rattus norvegicus, UniProt P63086, C164L/Q103T); experiment: Activation inhibition assay; format: biochemical; details: Erk2^DS1, ATP 5 µM, bis-phosphorylated Erk2 by ELISA
Procedure, shortened: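 Erk2 variant preincubated 30 min at RT with ATP (5 µM) and titrated test compound (2% DMSO) in 50 mM MOPS pH 7.4, 10 mM MgCl2, 1 mM DTT, 0.001% Tween 20, 0.1 mg/mL BSA. MEK2 then added and incubated at RT; enzyme levels and times set by linearity. Quenched with 20 mM EDTA, plate-bound overnight at 4 °C, then anti-phospho-Erk2/HRP ELISA. EC50 from nonlinear regression; triplicates.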

[3] = target: GFP-tagged Erk2^DS1 in HEK293 cells (Rattus norvegicus, UniProt P63086, C164L/Q103T); experiment: In-cell activation inhibition, EGF-stimulated HEK293 cells; format: cell-based; details: 2 at 100-1000 nM, SB203580 1000 nM, immunoblot
Procedure, shortened: (§1)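 Low-passage HEK293 transiently transfected with GFP-Erk2 plasmid, split next day into 96-well format, serum-starved 24 h. Test compound added for 1 h at 37 °C (final 1% DMSO), then human EGF 50 ng/mL for 5 min at 37 °C. DMSO controls with and without EGF. Cells lysed by boiling in SDS loading buffer; SDS-PAGE, immunoblot for GFP and ppErk.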

Erk2^WT [4] = target: T1, Erk2^WT; experiment: DUSP6 activation inhibition; format: biochemical; details: inhibitor 5 µM, 4-MUP turnover
Procedure, shortened: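 DUSP6 (140 nM) added for 1 h at RT, then 4-MUP (250 µM). Fluorescence read at Ex/Em 355/460 nm after 2 h at RT; Erk2-free wells used as background.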

Erk2^WT [5] = target: T1, Erk2^WT; details: Ki values reported previously, ref Hari et al., 2013; cited from earlier work
Erk2^DS1 [6] = target: T2, Erk2^DS1; experiment: Activation inhibition assay; format: biochemical; details: Erk2^DS1, PhosTag-acrylamide PAGE
Procedure, shortened: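 This run uses the MOPS/MgCl2 activation setup (ATP 5 µM, 30 min compound preincubation at RT) but with tenfold more MEK2. Reactions were stopped in SDS loading buffer without EDTA. Erk2 phospho-forms were resolved by SDS-PAGE in gels containing 50 µM PhosTag-acrylamide and 100 µM MnCl2.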

[7] = target: GFP-tagged Erk2^WT in HEK293 cells (Rattus norvegicus, UniProt P63086); experiment: In-cell activation inhibition, EGF-stimulated HEK293 cells; format: cell-based; details: 2 at 100-1000 nM, SB203580 1000 nM, immunoblot
Procedure, shortened: as §1

phospho-Erk2^DS2 = phospho-Erk2^DS2 (Rattus norvegicus, UniProt P63086, C164L/Q103A); experiment: Phosphatase inhibition: DUSP6-mediated dephosphorylation; format: biochemical; details: phospho-Erk2^DS2, relative to apo enzyme, ELISA
phospho-Erk2^WT = phospho-Erk2^WT (Rattus norvegicus, UniProt P63086); experiment: as above; format: biochemical; details: ELISA
Erk2^DS2 (Q103A/C164L) = Erk2^DS2 (Q103A/C164L) (Rattus norvegicus, UniProt P63086, C164L/Q103A); details: ref Hari et al., 2013; cited from earlier work

C[S+]([O-])c1ccc(-c2nc(-c3ccncc3)c(-c3ccc(F)cc3)[nH]2)cc1 (centres unmarked) [SB203580]
Sensitivity of drug sensitive Erk2 mutant to inhibitor (Erk2^DS1 (Q103T/C164L)): highly sensitive
Decrease in the amount of activation loop phosphorylated Erk2 (MEK2) (Erk2^WT [1]): neither 2 nor SB203580 lead to a significant decrease
Inhibition of dual phosphorylation of Erk2's activation loop by MEK2 (Erk2^DS1 [2]): only a minimal effect
Cellular Erk2 activation upon EGF stimulation [3]: had no effect
Effect on Erk2-mediated activation of DUSP6 (Erk2^WT [4]): none of these ligands affected
Inhibition of wild type Erk2 (Erk2^WT [5]): very weakly inhibited
Formation of bis-phosphorylated Erk2 (MEK2) (Erk2^DS1 [6]): comparable levels of bis-phosphorylation
Cellular Erk2 activation upon EGF stimulation [7]: not affected
Effect on DUSP6-mediated dephosphorylation of the TxY motif (phospho-Erk2^DS2): enhanced the phosphatase activity of DUSP6
Effect on DUSP6-mediated dephosphorylation (phospho-Erk2^WT): none of the inhibitors affected
Sensitivity of drug sensitive Erk2 mutant to inhibitor (Erk2^DS2 (Q103A/C164L)): highly sensitive
